Common to all, as to format: functional
The species entered for experiment [1] is Mus musculus. Put plainly: In vitro cytotoxic T-Lymphocyte (CTL) activity relative to interleukin 2 was obtained at a concentration of 10 e -7 M(+ represents 21 - 40% of interleukin 2). In outline: (§1)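 Splenocytes from 6- to 8-week-old female C57BL/6 and irradiated (3000 rads) DBA/2 mice, 10⁷ cells, were cultured together in RPMI 1640 with 10% FCS. Culture ran 120 h at 37 °C in 5% CO₂, with [³H]thymidine pulse of an aliquot. Percent specific lysis was scaled to IL 2 (taken as 100%) and scored 0 to ++++ in 20% bands.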

The species entered for experiment [2] is Mus musculus. In words: In vitro cytotoxic T-Lymphocyte (CTL) activity relative to interleukin 2 was obtained at a concentration of 10 e -7 M(++ +represents 61 - 80% of interleukin 2). Put shortly: as §1
For experiment [3], the species on record is Mus musculus. Put plainly: In vitro cytotoxic T-Lymphocyte (CTL) activity relative to interleukin 2 was obtained at a concentration of 10 e -7 M(++ represents 21 - 40% of interleukin 2). To be noted: in the assay text read “+ represents” for “++ represents”. In outline: as §1
The species entered for experiment [4] is Mus musculus. Put plainly: In vitro cytotoxic T-Lymphocyte (CTL) activity relative to interleukin 2 was obtained at a concentration of 10 e -7 M(++ represents 41 - 60% of interleukin 2). In outline: as §1
The species entered for experiment [5] is Mus musculus. Put plainly: In vitro cytotoxic T-Lymphocyte (CTL) activity relative to interleukin 2 was obtained at a concentration of 10 e -7 M(++++ represents 81 - 100% of interleukin 2). Put shortly: as §1
The species named for experiment [6] is Mus musculus. Put plainly: In vitro cytotoxic T-Lymphocyte (CTL) activity relative to interleukin 2 was obtained at a concentration of 10 e -5 M(+ represents 21 - 40% of interleukin 2). Put shortly: as §1
For experiment [7], the species on record is Mus musculus. Put plainly: In vitro cytotoxic T-Lymphocyte (CTL) activity relative to interleukin 2 was obtained at a concentration of 10 e -5 M (+ represents 21 - 40% of interleukin 2). In outline: as §1

Consider `N=C(N)NCCCC(NC(=O)OCCCCCn1cnc2c(N)ncnc21)C(=O)O` (single isomer, unassigned), for which the CTL activity in the experiment listed under Mus musculus [1] is 21 - 40% of interleukin 2; in the experiment listed under Mus musculus [2] it was “+”.
Turning to `N=C(N)NCCC[C@H](NC(=O)OCCCCCn1cnc2c(NC3CC3)ncnc21)C(=O)O`, the CTL activity in the experiment listed under Mus musculus [3] is given as 21 - 40% of interleukin 2.
In the case of `CN(C)c1ncnc2c1ncn2CCCCCOC(=O)NCC(=O)O`, the CTL activity in the experiment filed under Mus musculus [1] is reported as 21 - 40% of interleukin 2.
As for `CN(C)c1ncnc2c1ncn2CCCCCOC(=O)CCN`, the CTL activity in the experiment listed under Mus musculus [4] is 41 - 60% of interleukin 2.
For `N=C(N)NCCCC(NC(=O)OCCCCCn1cnc2c(NN)ncnc21)C(=O)O` (single isomer, unassigned), in the experiment filed under Mus musculus [5], the CTL activity result was “++”.
As for `CN(C)c1ncnc2c1ncn2C[C@H]1CC[C@@H](COC(=O)N[C@@H](CCCNC(=N)N)C(=O)O)CC1`, the CTL activity in the experiment filed under Mus musculus [6] is reported as 21 - 40% of interleukin 2.
Turning to `N=C(N)NCCC[C@@H](NC(=O)OCCCCCn1cnc2c(O)ncnc21)C(=O)O`, the CTL activity in the experiment listed under Mus musculus [4] is given as 41 - 60% of interleukin 2.
Still for that read-out and setting: then `CN(C)c1ncnc2c1ncn2CCCCCCOC(=O)N[C@@H](CCCNC(=N)N)C(=O)O`, with 41 - 60% of interleukin 2; and `CN(C)c1ncnc2c1ncn2CCCCCNC(=O)OCCCCCn1cnc2c(N(C)C)ncnc21`, with 41 - 60% of interleukin 2.
As to `CNc1ncnc2c1ncn2CCCCCOC(=O)NC(CCCNC(=N)N)C(=O)O` (single isomer, unassigned), in the experiment filed under Mus musculus [7], the CTL activity is 21 - 40% of interleukin 2.

The values above are taken from ChEMBL document CHEMBL1130139, “Synthesis and activity of 6-substituted purine linker amino acid immunostimulants” (1997).
